Screening results deposited in PubChem BioAssay by several laboratories.
Only a selection was taken, and hits are over-represented in it overall.
CHOP inh: inhibitors of CHOP induction in ER stress response | CHO-K1 CHOP-promoter luciferase, tunicamycin-induced, 15-18 h | inhibition, % at 10 µM | 220,000 compounds, 3.8% hits;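 active = compounds that reduced the stress-induced luciferase reporter signal by more than about 70% of percent inhibition, limit read from the data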
XBP1 UPR activ: adaptive UPR (XBP1) activation; CHO-XBP1 luciferase reporter, IRE1-XBP1 UPR activation, luminescence; percent of tunicamycin response, DMSO as zero; 330,000 compounds, 0.33% hits; activation, % at 20 µM;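 active = versus positive control, 20 µM dose yields 30% or more activation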
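Test system: CHO-XBP1 luciferase reporter cells | Buffer or medium: Serum-containing F12 medium, 10% FBS | Schedule: 6 h compound exposure at 37 °C, 5% CO2 | Detection: Steady-Glo luciferase glow luminescence, 10 min after reagent addition | Read-out basis: Activation, % of tunicamycin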
CHOP UPR activ: apoptotic UPR (CHOP) activation; CHO-CHOP luciferase reporter, luminescence; percent of tunicamycin response over DMSO baseline; activation, % at 10 µM; 330,000 compounds, 0.34% hits; AID 449763;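 active = at 10 µM dose, activation of 40% or more, normalized to positive control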
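Assay system: CHO cells with stable CHOP pathway luciferase reporter; Buffer or medium: F12 plus 10% serum; Times: 16-18 h cell attachment, then 6 h compound exposure, 37 °C; Signal: luciferase luminescence; Read-out basis: percent activation relative to tunicamycin control; Control set: tunicamycin high control, DMSO low control.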
PvdQ inh: P. aeruginosa PvdQ acylase inhibition; inhibition, % at 10 µM; purified PvdQ acylase, fluorescence plate reader; 340,000 compounds, 0.063% hits; in the data active = inhibition above about 30%, passing the limit was not always enough
Large screens that a line does not name were inactive.

CC1CCc2nc(NC(=O)CN3CCN(c4ccccc4)CC3)sc2C1 (stereo not given)	none
CC1=CC(=O)C(C(C)C)=CC1=NC(=O)c1ccc(C)cc1	CHOP inh 106.7
CC12CC(NC(=O)N1c1cccc(C(=O)NCc3ccccn3)c1)c1ccccc1O2 (stereo not given)	none (no result: CHOP inh)
COc1ccccc1C(C#N)c1cccc(Cl)n1 (stereo not given)	PvdQ inh 116.3 (no result: CHOP inh)
COC(=O)c1c(NC(=O)c2nn(C)cc2Cl)sc2c1CCCC2	CHOP inh 74
O=C(CCl)Nc1cccc(Oc2cnccn2)c1	none (no result: CHOP inh)
Cc1ccc(Cn2nc(-c3ccccc3)nc2-c2ccccc2)cc1	CHOP inh 75.3
COc1ccc(N=C2C(=O)N3c4c(cccc42)C(C)=CC3(C)C)cc1	CHOP inh 79.5
O=c1cc(N2CCCCC2)c(-c2ccccc2)nn1Cc1ccccc1	CHOP inh 85
Cc1ccc(S(=O)(=O)c2nc(Nc3nccs3)sc2Cl)cc1	CHOP inh 72.2
O=C(C[C@H]1C[C@H](C(=O)N2CCCCC2)[C@@]2(CCc3ccccc3)c3[nH]c4ccc(Cl)cc4c3CCN2C1=O)NCCc1ccccn1	none (no result: CHOP inh)
Cc1ccc(NCc2nnc(SCC(N)=O)o2)c(C)c1	none
Cc1ccc2nc(-c3ccc(NC(=O)CSc4nc(N)cc(=O)[nH]4)cc3)sc2c1	CHOP inh 72.6
COc1ccc(/C=N/n2c(-c3ccco3)nc3ccccc3c2=O)cc1	CHOP inh 80
C/C(CCC(C)C)=N\NC(=S)NCc1ccccc1	none
CCN(c1ccccc1)S(=O)(=O)c1cccc(C(=O)N2CCN(S(=O)(=O)c3ccccc3)CC2)c1	none (no result: CHOP inh)
CSc1nnc(Cc2sc(-c3ccccc3)nc2-c2ccccc2)o1	CHOP inh 82.9
CCOC(=O)Cn1c2ccccc2c2nc(C)sc21	none
O=C(CNS(=O)(=O)c1ccc(Cl)cc1)N1CCN(c2ccc(F)cc2)CC1	none (no result: CHOP inh)
Cc1c(C(=O)NCC2CCCO2)oc2c(Cl)cccc12 (stereo not given)	none (no result: CHOP inh)
COC(=O)c1cc(/C=C/c2ccccc2)on1	PvdQ inh 54
O=c1cc(CN2CCN(c3ccccc3F)CC2)c2cc(O)c(-c3ccccc3)cc2o1	none
CCC1CCCCN1Cc1nc2c(c(=O)n(C)c(=O)n2C)n1CCC(C)C (stereo not given)	none (no result: CHOP inh)
COc1ccc(-c2nc(C(N)=O)c3[nH]c(=O)n(-c4cccc(Cl)c4)c3n2)cc1OC	CHOP inh 95.3 (no result: XBP1 UPR activ, CHOP UPR activ)
O=C(Cn1nnc(-c2cccc(C(F)(F)F)c2)n1)NC(=O)NCc1ccco1	CHOP inh 90
CC(Nc1cc(N2CCOCC2)ccc1[N+](=O)[O-])c1ccccc1 (stereo not given)	CHOP inh 73
C=CCN=C1NN=C(c2cc(C)n(CCOC)c2C)CS1	CHOP inh 80
COc1cccc(/C=N/NC(=O)C(=O)Nc2ccccc2OC(F)(F)C(F)F)c1O	CHOP inh 78
O=C(CN1C(=O)CNC1=O)Nc1cc(Cl)cc(Cl)c1	none (no result: CHOP inh)
COC(=O)c1cc(Cl)c(NC(=O)/C=C/c2ccc(Cl)cc2)cc1OC	none
CCOC(=O)C(C)Oc1cccc2c(=O)n(CC(=O)Nc3cccc(OC)c3)ccc12 (stereo not given)	none
CC(=O)Nc1ccc(NC(=O)CSc2ccc(-c3ccco3)nn2)cc1	none
COCCNC(=O)c1c(N)n(CCC2=CCCCC2)c2nc3ccccc3nc12	CHOP inh 78
CC1CC(=O)N(CC(=O)Nc2ccc(Br)cc2)c2ccccc2S1(=O)=O (stereo not given)	none (no result: CHOP inh)
COc1ccc(CCC(=O)NNC(=O)c2cc(Cl)ccc2OC)cc1	none (no result: CHOP inh)
CCOC(=O)C1=C(C)NC(C)=C(C(=O)OCC)C1c1cn(-c2ccccc2)nc1-c1ccco1	CHOP inh 84
O=C(N/N=C/c1ccc(OC(=O)c2ccccc2)cc1)c1ccc(CN2CCOCC2)cc1	CHOP inh 71
COC(=O)CSc1nc2c(cnn2-c2ccc(F)cc2)c(=O)[nH]1	none (no result: CHOP inh)
CCOC(=O)c1sc(NC(=O)c2ccc(S(=O)(=O)N3CCCCCC3)cc2)nc1-c1ccccc1	none
c1ccc(-c2cc(-c3ccncc3)nc3ccc4ccccc4c23)cc1	CHOP inh 89
Cc1cc(OCC(=O)Nc2ccncc2)cc(C)c1Cl	none (no result: CHOP inh)
Cc1cccn2c(=O)nc(SCC(=O)NCCc3ccccc3)nc12	none (no result: CHOP inh)
COc1ccc(Cl)cc1CN1CCN(c2nc(C)cc(C)c2C#N)CC1	none
N#C/C(=C/C=C/c1ccccc1)C(=O)Nc1ccccc1	none
Nc1nonc1C(=O)NCCNCc1c(OCc2ccccc2F)ccc2ccccc12	CHOP inh 73.3
